Values after ≈ are worked out from the molar mass of the structure shown.
How the values were obtained:
[1] = test system: Candida albicans; test: Antifungal activity against fluconazole-resistant Candida albicans 103 assessed as fungal growth inhibition by CLSI protocol based method
[2] = test system: Candida albicans; test: Fungicidal activity against Candida albicans ATCC SC5314 assessed as inhibition of visible fungal growth measured after 48 hrs; assay type: functional
[3] = test system: Candida albicans; test: Fungicidal activity in Candida albicans CPCC400616 assessed as reduction in viable colony formation measured within 16 hrs by time kill assay; assay type: functional; details: time hrs <16
Outline: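 Diluted samples were plated on PDA and incubated 24 h at 35 °C. CFU were counted and log10 CFU/mL was plotted against time. Detection limit was 100 CFU/mL. Run in triplicate.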

[4] = target: T1, Lanosterol 14-alpha demethylase (Candida albicans (strain SC5314 / ATCC MYA-2876) (Yeast), UniProt P10613); test: Inhibition of CYP51 in Candida albicans assessed as Eburicol level at 0.015 ug/ml measured after 18 hrs by GC-MS analysis relative to control; set-up: scale not given: the % may be the effect or the level left; details: at 0.015 µg/mL
T1 sequence (P10613 whole entry): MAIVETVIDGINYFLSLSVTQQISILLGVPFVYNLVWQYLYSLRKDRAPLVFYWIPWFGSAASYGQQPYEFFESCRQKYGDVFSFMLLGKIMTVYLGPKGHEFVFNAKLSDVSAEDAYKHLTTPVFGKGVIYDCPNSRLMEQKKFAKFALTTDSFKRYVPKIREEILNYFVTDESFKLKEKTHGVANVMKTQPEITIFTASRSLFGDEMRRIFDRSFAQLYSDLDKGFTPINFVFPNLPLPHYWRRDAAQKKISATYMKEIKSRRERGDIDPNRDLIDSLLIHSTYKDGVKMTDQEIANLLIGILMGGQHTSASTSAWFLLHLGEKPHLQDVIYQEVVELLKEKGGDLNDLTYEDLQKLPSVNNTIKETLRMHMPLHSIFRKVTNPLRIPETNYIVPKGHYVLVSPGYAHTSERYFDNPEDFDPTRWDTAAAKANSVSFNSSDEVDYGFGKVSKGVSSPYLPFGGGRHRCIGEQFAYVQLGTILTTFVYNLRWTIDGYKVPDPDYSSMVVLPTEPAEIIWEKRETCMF

[5] = target: T1, Lanosterol 14-alpha demethylase; test: Inhibition of CYP51 in Candida albicans assessed as lanosterol level at 0.015 ug/ml measured after 18 hrs by GC-MS analysis relative to control; set-up: scale not given: the % may be the effect or the level left; details: at 0.015 µg/mL
[6] = test system: Candida albicans; test: Anti-biofilm activity in Candida albicans CPCC400616 assessed as inhibition of biofilm formation incubated for 6 hrs by XTT assay; assay type: functional
Outline: (§1)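 C. albicans CPCC400616 suspension placed in wells at 37 °C. Non-adherent cells and medium were removed at 3, 6, 18 or 24 h and wells washed with PBS. Compounds were added at a range of concentrations in fresh RPMI 1640 and incubated a further 24 h at 37 °C. Biofilm metabolic activity was read by XTT reduction.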

[7] = test system: Candida albicans; test: Antifungal activity against Candida albicans CPCC400616 assessed as fungal growth inhibition by CLSI protocol based method; assay type: functional
[8] = Metabolic stability in human plasma assessed as parent compound remaining after 60 mins by LC-MS/MS analysis; assay type: ADME, cell-free; details: read-out: Stability
[9] = target: T1, Lanosterol 14-alpha demethylase; test: Inhibition of CYP51 in Candida albicans assessed as 14alpha-methylfecosterol level at 0.015 ug/ml measured after 18 hrs by GC-MS analysis relative to control; set-up: scale not given: the % may be the effect or the level left; details: at 0.015 µg/mL
[10] = target: T1, Lanosterol 14-alpha demethylase; test: Inhibition of CYP51 in Candida albicans assessed as Ergosterol level at 0.015 ug/ml measured after 18 hrs by GC-MS analysis (reference value: 96.93 %); set-up: scale not given: the % may be the effect or the level left; details: at 0.015 µg/mL
[11] = test system: Candida albicans; test: Anti-biofilm activity in Candida albicans CPCC400616 assessed as inhibition of biofilm formation measured up to 24 hrs by XTT assay; assay type: functional, organism-based; details: time hrs <=24
Outline: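 C. albicans CPCC400616 suspension allowed to adhere in 96-well plates at 37 °C; non-adherent cells and medium removed after 3, 6, 18 or 24 h. Wells washed with PBS, compounds added at graded concentrations in fresh RPMI 1640, then incubated a further 24 h at 37 °C. Biofilm quantified semiquantitatively by XTT reduction. SMIC50 is the concentration inhibiting biofilm metabolic activity by 50%.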

[12] = test system: Candida albicans; test: Antifungal activity against Candida albicans ATCC SC5314 assessed as fungal growth inhibition by CLSI protocol based method; assay type: functional
[13] = test system: Cryptococcus neoformans; test: Antifungal activity against Cryptococcus neoformans CGMCC2.3161 assessed as fungal growth inhibition by CLSI protocol based method; assay type: functional
[14] = Metabolic stability in human plasma assessed as parent compound remaining after 120 mins by LC-MS/MS analysis; assay type: ADME, cell-free; details: read-out: Stability
[15] = test system: Candida albicans; test: Antifungal activity against fluconazole-resistant Candida albicans 904 assessed as fungal growth inhibition by CLSI protocol based method
[16] = test system: Candida albicans; test: Anti-biofilm activity in Candida albicans CPCC400616 assessed as inhibition of biofilm formation incubated for 3 hrs by XTT assay; assay type: functional
Outline: as §1

[17] = test system: Candida tropicalis; test: Antifungal activity against Candida tropicalis CGMCC 2.3739 assessed as fungal growth inhibition by CLSI protocol based method; assay type: functional
[18] = test system: Candida albicans; test: Fungicidal activity in Candida albicans CPCC400616 assessed as reduction in viable colony formation measured after 24 hrs by time kill assay; assay type: functional, organism-based
[19] = test system: THLE-2; test: Cytotoxicity against human THLE-2 cells assessed as reduction in cell viability measured after 96 hrs by MTT assay; assay type: ADME, cell-based; details: THLE-2, 96 h
[20] = test system: Pichia kudriavzevii; test: Antifungal activity against Candida krusei GIM2.1 assessed as fungal growth inhibition by CLSI protocol based method; assay type: functional
[21] = Metabolic stability in human plasma assessed as half life after 60 mins by LC-MS/MS analysis; assay type: ADME, cell-free
[22] = test system: Nakaseomyces glabratus; test: Antifungal activity against Candida glabrata assessed as fungal growth inhibition by CLSI protocol based method; assay type: functional
[23] = test system: Candida albicans; test: Antifungal activity against fluconazole-resistant Candida albicans 311 assessed as fungal growth inhibition by CLSI protocol based method
[24] = test system: Candida parapsilosis; test: Antifungal activity against Candida parapsilosis GIM2.190 assessed as fungal growth inhibition by CLSI protocol based method; assay type: functional; details: Lodderomyces parapsilosis
[25] = target: T1, Lanosterol 14-alpha demethylase; test: Inhibition of CYP51 in Candida albicans assessed as other sterols level at 0.015 ug/ml measured after 18 hrs by GC-MS analysis relative to control; set-up: scale not given: the % may be the effect or the level left; details: at 0.015 µg/mL
[26] = test system: A549; test: Cytotoxicity against human A549 cells assessed as reduction in cell viability measured after 96 hrs by MTT assay; assay type: ADME, cell-based; details: A549, 96 h
[27] = test system: Candida albicans; test: Antifungal activity against fluconazole-resistant Candida albicans 100 assessed as fungal growth inhibition by CLSI protocol based method
[28] = test system: Candida albicans; test: Antifungal activity against fluconazole-resistant Candida albicans 632 assessed as fungal growth inhibition by CLSI protocol based method
[29] = test system: MCF7; test: Cytotoxicity against human MCF7 cells assessed as reduction in cell viability measured after 96 hrs by MTT assay; assay type: ADME, cell-based; details: MCF7, 96 h
[30] = test system: Candida albicans; test: Antifungal activity against fluconazole-resistant Candida albicans 901 assessed as fungal growth inhibition by CLSI protocol based method
[31] = test system: Candida albicans; test: Anti-biofilm activity in Candida albicans CPCC400616 assessed as inhibition of biofilm formation incubated for 24 hrs by XTT assay; assay type: functional
Outline: as §1

**Q.** Which results are given for Cc1ccc(C(=O)C(Cn2ccnc2)NC(=O)c2ccc(-c3ccc(Cl)cc3)s2)cc1 (stereo unspecified)?
**A.** MIC [1]: 1 µg/mL (≈ 2.22 µM); MFC [2]: 0.125 µg/mL (≈ 0.278 µM); Activity [3]: 2 log10CFU/ml; Activity [4]: 31.02%; Activity [5]: 42.91%; MBIC50 [6]: 8 µg/mL; MIC [7]: < 0.03 µg/mL; remaining at 1 h [8]: 93.1%; Activity [9]: 3.2%; Activity [10]: 5.06%; Activity [11]: Dose-Dependent Effect; MIC [12]: < 0.03 µg/mL; MIC [13]: 0.5 µg/mL (≈ 1.11 µM); remaining at 2 h [14]: 89.5%; MIC [15]: 0.25 µg/mL (≈ 0.556 µM); MBIC50 [16]: 1 µg/mL; MIC [17]: < 0.03 µg/mL; Activity [18]: Dose-Dependent Effect; IC50 [19]: 16.1 µM; MIC [20]: 1 µg/mL (≈ 2.22 µM); half-life [21]: > 4.8 h; MIC [22]: 0.25 µg/mL (≈ 0.556 µM); MIC [23]: 1 µg/mL (≈ 2.22 µM); MIC [24]: 0.5 µg/mL (≈ 1.11 µM); Activity [25]: 8.64%; IC50 [26]: 19.1 µM; MIC [27]: 0.5 µg/mL (≈ 1.11 µM); MIC [28]: 1 µg/mL (≈ 2.22 µM); IC50 [29]: > 30 µM; MIC [30]: 1 µg/mL (≈ 2.22 µM); MBIC50 [31]: >64 µg/mL
